Measured values from ChEMBL document CHEMBL1125303, “Truncated, branched, and/or cyclic analogues of neuropeptide Y: importance of the pancreatic peptide fold in the design of specific Y2 receptor ligands” (J Med Chem, 1992).
Positions of bridges follow the written chain, without caps; N, C: chain ends. Non-standard residues stand in square brackets, D forms with d. Residues, ends and D or L forms follow the SMILES beside them. Orn = NCCC[C@H](N)C(=O)O; Dap = NC[C@H](N)C(=O)O

Legend:
[1] = target: T1, Neuropeptide Y receptor type 2 (Homo sapiens, UniProt P49146); assay: Displacement of l25I-PYY from Neuropeptide Y receptor type 2 of human neuroblastoma SK-N-BE cells; type: cell-based
T1 sequence (P49146 whole entry): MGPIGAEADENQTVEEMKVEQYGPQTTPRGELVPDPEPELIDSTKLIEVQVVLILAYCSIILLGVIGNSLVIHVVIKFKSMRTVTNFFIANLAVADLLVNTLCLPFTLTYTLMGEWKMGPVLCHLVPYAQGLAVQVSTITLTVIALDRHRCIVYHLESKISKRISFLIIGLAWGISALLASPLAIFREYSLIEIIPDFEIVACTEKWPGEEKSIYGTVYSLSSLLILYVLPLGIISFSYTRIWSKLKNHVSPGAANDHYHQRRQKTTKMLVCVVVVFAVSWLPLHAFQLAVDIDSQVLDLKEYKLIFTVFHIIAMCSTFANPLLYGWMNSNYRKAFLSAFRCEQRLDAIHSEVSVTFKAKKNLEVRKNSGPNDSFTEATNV
Summary of the method: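 Intact SK-N-BE(2) cells (Y2) were grown in DME:F12 with 10% FCS, then plated at 10⁶ cells/well on poly(Lys-Ala)-coated wells and used after 1 day. Cells were washed cold, lysed and gamma-counted. Triplicates; Kd fitted with LIGAND.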

[2] = target: T2, Neuropeptide Y receptor type 1 (Homo sapiens, UniProt P25929); assay: Displacement of l25I-PYY from Neuropeptide Y receptor type 1 of human neuroblastoma SK-N-MC cells; type: cell-based
T2 sequence (P25929 whole entry): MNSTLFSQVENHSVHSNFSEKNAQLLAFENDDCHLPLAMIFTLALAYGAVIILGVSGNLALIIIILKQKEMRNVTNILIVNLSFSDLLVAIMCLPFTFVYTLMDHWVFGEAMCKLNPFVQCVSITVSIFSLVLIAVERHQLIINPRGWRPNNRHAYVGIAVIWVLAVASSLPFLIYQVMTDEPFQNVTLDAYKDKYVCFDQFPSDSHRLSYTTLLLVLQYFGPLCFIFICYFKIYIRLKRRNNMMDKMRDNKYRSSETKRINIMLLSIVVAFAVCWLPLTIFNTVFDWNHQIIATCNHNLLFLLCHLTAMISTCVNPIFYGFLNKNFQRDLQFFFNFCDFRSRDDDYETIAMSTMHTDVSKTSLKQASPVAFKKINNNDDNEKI
Summary of the method: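 Intact SK-N-MC cells (Y1) were grown in MEM with 10% FCS, then plated at 10⁶ cells/well on poly(Lys-Ala)-coated wells and used after 2 days. Cells were washed cold, lysed and gamma-counted. Triplicates; Kd fitted with LIGAND.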

Row | SMILES | Kd [1] [nM] | Kd [2] [nM] | Kd ([2]; sk-n-mc) [nM] | Kd ([1]; sk-n-be) [nM]
1 | CC[C@H](C)[C@@H]1NC(=O)[C@H](Cc2ccc(O)cc2)NC(=O)[C@@H](C)NC(=O)[C@@H]2CCCN2C(=O)[C@@H](N)CCC(=O)NC[C@H](C(=O)N[C@H](C(=O)N[C@H](C(=O)N[C@@H](CCCNC(=N)N)C(=O)N[C@@H](CCC(N)=O)C(=O)N[C@@H](CCCNC(=N)N)C(=O)N[C@@H](Cc2ccc(O)cc2)C(N)=O)[C@@H](C)O)[C@@H](C)CC)NC(=O)[C@H](CC(N)=O)NC1=O | > 1000 | > 1000 |  | 
2 | CC[C@H](C)[C@@H]1NC(=O)[C@H](Cc2ccc(O)cc2)NC(=O)[C@H](Cc2c[nH]cn2)NC(=O)[C@H](CCCNC(=N)N)NC(=O)[C@H](CC(C)C)NC(=O)[C@@H](C)NC(=O)[C@@H]2CCCN2C(=O)[C@H](CCCCN)NC(=O)[C@H](CO)NC(=O)[C@@H](NC(=O)[C@@H](N)Cc2ccc(O)cc2)CCC(=O)NC[C@H](C(=O)N[C@H](C(=O)N[C@H](C(=O)N[C@@H](CCCNC(=N)N)C(=O)N[C@@H](CCC(N)=O)C(=O)N[C@@H](CCCNC(=N)N)C(=O)N[C@@H](Cc2ccc(O)cc2)C(N)=O)[C@@H](C)O)[C@@H](C)CC)NC(=O)[C@H](CC(N)=O)NC1=O |  |  | > 1000 | 
3 | CC[C@H](C)[C@H](NC(=O)[C@H](CC(C)C)NC(=O)[C@H](CC(N)=O)NC(=O)[C@@H](NC(=O)[C@H]1CNC(=O)CC[C@H](NC(=O)[C@@H](N)Cc2ccc(O)cc2)C(=O)N[C@@H](CO)C(=O)N[C@@H](CCCCN)C(=O)N2CCC[C@H]2C(=O)N[C@H](C)C(=O)N[C@@H](CC(C)C)C(=O)N[C@@H](CCCNC(=N)N)C(=O)N[C@@H](Cc2cnc[nH]2)C(=O)N1)[C@@H](C)CC)C(=O)N[C@H](C(=O)N[C@@H](CCCNC(=N)N)C(=O)N[C@@H](CCC(N)=O)C(=O)N[C@@H](CCCNC(=N)N)C(=O)N[C@@H](Cc1ccc(O)cc1)C(N)=O)[C@@H](C)O |  |  | > 1000 | 3.6
4 | CC[C@H](C)[C@H](NC(=O)[C@H](Cc1ccc(O)cc1)NC(=O)[C@@H](C)NC(=O)[C@@H]1CCCN1C(=O)[C@@H](N)Cc1ccc(O)cc1)C(=O)N[C@@H](CC(N)=O)C(=O)N[C@@H](CC(C)C)C(=O)N[C@H](C(=O)N[C@H](C(=O)N[C@@H](CCCN=C(N)N)C(=O)N[C@@H](CCC(N)=O)C(=O)N[C@@H](CCCN=C(N)N)C(=O)N[C@@H](Cc1ccc(O)cc1)C(N)=O)[C@@H](C)O)[C@@H](C)CC |  |  |  | 120

Other lines, results leading:

Row | Kd [1] [nM] | Kd [2] [nM] | Kd ([2]; sk-n-mc) [nM] | Kd ([1]; sk-n-be) [nM] | SMILES
5 |  |  | > 1000 | 590 | CC[C@H](C)[C@H](NC(=O)[C@H](Cc1ccc(O)cc1)NC(=O)[C@H](Cc1cnc[nH]1)NC(=O)[C@H](CCCNC(=N)N)NC(=O)[C@H](CC(C)C)NC(=O)[C@H](C)NC(=O)[C@H](CO)NC(=O)[C@H](Cc1ccc(O)cc1)NC(=O)[C@H](Cc1ccc(O)cc1)NC(=O)[C@H](CCCNC(=N)N)NC(=O)[C@H](C)N)C(=O)N[C@@H](CC(N)=O)C(=O)N[C@H]1CNC(=O)CC[C@@H](C(=O)N[C@@H](CCCNC(=N)N)C(=O)N[C@@H](Cc2ccc(O)cc2)C(N)=O)NC(=O)[C@H](CCCNC(=N)N)NC(=O)[C@H]([C@@H](C)O)NC(=O)[C@H]([C@@H](C)CC)NC1=O (H-ARYYSALRHYIN[Dap]ITRERY-NH2; lactam 13-17)
6 |  | > 1000 |  |  | CC[C@H](C)[C@H](NC(=O)[C@H](Cc1ccc(O)cc1)NC(=O)[C@H](Cc1c[nH]cn1)NC(=O)[C@H](CCCNC(=N)N)NC(=O)[C@H](CC(C)C)NC(=O)[C@H](C)NC(=O)[C@H](CO)NC(=O)[C@H](Cc1ccc(O)cc1)NC(=O)[C@H](Cc1ccc(O)cc1)NC(=O)[C@H](CCCNC(=N)N)NC(=O)[C@H](C)N)C(=O)N[C@@H](CC(N)=O)C(=O)N[C@@H](CC(C)C)C(=O)N[C@H](C(=O)N[C@H](C(=O)N[C@H]1CCCCNC(=O)CC[C@@H](C(N)=O)NC(=O)[C@H](CCCNC(=N)N)NC(=O)[C@H](CCC(N)=O)NC1=O)[C@@H](C)O)[C@@H](C)CC (H-ARYYSALRHYINLITKQRE-NH2; lactam 16-19)
7 |  |  | > 1000 | 950 | CC[C@H](C)[C@H](NC(=O)[C@H](Cc1ccc(O)cc1)NC(=O)[C@H](Cc1cnc[nH]1)NC(=O)[C@H](CCCNC(=N)N)NC(=O)[C@H](CC(C)C)NC(=O)[C@H](C)NC(=O)[C@H](CO)NC(=O)[C@H](Cc1ccc(O)cc1)NC(=O)[C@H](Cc1ccc(O)cc1)NC(=O)[C@H](CCCNC(=N)N)NC(=O)[C@H](C)N)C(=O)N[C@@H](CC(N)=O)C(=O)N[C@H]1CCCNC(=O)CC[C@@H](C(=O)N[C@@H](CCCNC(=N)N)C(=O)N[C@@H](Cc2ccc(O)cc2)C(N)=O)NC(=O)[C@H](CCCNC(=N)N)NC(=O)[C@H]([C@@H](C)O)NC(=O)[C@H]([C@@H](C)CC)NC1=O (H-ARYYSALRHYIN[Orn]ITRERY-NH2; lactam 13-17)
8 |  |  | > 1000 | 360 | CC[C@H](C)[C@H](NC(=O)[C@H](Cc1ccc(O)cc1)NC(=O)[C@H](Cc1c[nH]cn1)NC(=O)[C@H](CCCN=C(N)N)NC(=O)[C@H](CC(C)C)NC(=O)[C@H](C)NC(=O)[C@H](CO)NC(=O)[C@H](Cc1ccc(O)cc1)NC(=O)[C@H](Cc1ccc(O)cc1)NC(=O)[C@H](CCCN=C(N)N)NC(=O)[C@H](C)N)C(=O)N[C@@H](CC(N)=O)C(=O)N[C@H]1CCCCNC(=O)CC[C@@H](C(=O)N[C@@H](CCCN=C(N)N)C(=O)N[C@@H](Cc2ccc(O)cc2)C(N)=O)NC(=O)[C@H](CCCN=C(N)N)NC(=O)[C@H]([C@@H](C)O)NC(=O)[C@H]([C@@H](C)CC)NC1=O (H-ARYYSALRHYINKITRERY-NH2; lactam 13-17)
